Measurements as given in ChEMBL document CHEMBL4706750, “Design and Catalyzed Activation of Mycophenolic Acid Prodrugs” (ACS Med Chem Lett, 2021).
Activity calls are given as the source filed them. The rule behind the calls is not given here.

How the values were obtained:
[1] = Stability of compound in PBS at pH 7.4 and 37 degree C measured by HPLC method; assay type: physicochemical; conditions: buffer
Summary of the method: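 Compound incubated at 37 °C in PBS (pH 7.4, 5% DMSO) with no catalyst. Remaining compound followed over time.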

[2] = Toxicity in human hepatocytes assessed by dehydrogenase activity measured after 48 hrs by CCK-8 assay; assay type: cell-based, Hepatocyte
Summary of the method: (§1)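 Cells cultured with compound for 48 h, then dehydrogenase activity read by colorimetric CCK-8 assay. EC50 derived from the concentration series. Cells were primary human hepatocytes or the MIN6 pancreatic β-cell line, as the line states.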

[3] = molecular target: Inosine-5'-monophosphate dehydrogenase 2 (Homo sapiens) (UniProt P12268); assay: Inhibition of IMPDH2 (unknown origin) assessed by conversion of NAD+ to NADH preincubated for 30 mins followed by addition of inosine-5'- monophosphate substrate and NAD at 10 uM measured by plate reader method
Sequence of Inosine-5'-monophosphate dehydrogenase 2 (Homo sapiens) (P12268 2-514 limits assumed): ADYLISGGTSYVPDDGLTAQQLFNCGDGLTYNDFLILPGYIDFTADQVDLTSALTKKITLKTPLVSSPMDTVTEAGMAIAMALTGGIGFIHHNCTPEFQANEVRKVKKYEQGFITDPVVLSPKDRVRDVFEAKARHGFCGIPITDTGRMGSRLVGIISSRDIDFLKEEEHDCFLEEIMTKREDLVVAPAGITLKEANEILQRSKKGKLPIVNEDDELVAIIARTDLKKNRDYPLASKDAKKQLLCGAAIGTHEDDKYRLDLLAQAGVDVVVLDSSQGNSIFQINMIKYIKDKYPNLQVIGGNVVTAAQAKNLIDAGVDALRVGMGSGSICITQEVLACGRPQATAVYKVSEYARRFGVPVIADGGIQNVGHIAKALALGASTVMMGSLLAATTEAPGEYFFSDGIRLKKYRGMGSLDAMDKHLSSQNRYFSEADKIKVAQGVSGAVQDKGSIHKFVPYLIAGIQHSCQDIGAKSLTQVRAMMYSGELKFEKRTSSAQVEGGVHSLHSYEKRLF
Summary of the method: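 IMPDH2 enzyme exposed to test compounds, then stimulated with inosine-5′-monophosphate and NAD+. NADH formation followed by absorbance at 340 nm. Single test concentration of 10 μM.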

[4] = Toxicity in mouse MIN6 cells assessed by dehydrogenase activity measured after 48 hrs by CCK-8 assay; assay type: cell-based; summary of the method: as §1
[5] = Prodrug conversion in PBS buffer assessed as mycophenolic acid formation in presence of nitroreductase and NADH.; assay type: ADME
Summary of the method: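 Prodrug incubated at 37 °C in PBS (pH 7.4, 5% DMSO) with nitroreductase conjugated to 30 μm amino-terminated polystyrene beads by reductive amination, plus NADH. Release of mycophenolic acid followed over time.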

For `COc1c(C)c2c(c(OCc3ccc([N+](=O)[O-])cc3)c1C/C=C(\C)CCC(=O)O)C(=O)OC2`, which Stabilty [1] is on record?
Its Stabilty is “Stable”.

What about the EC50 at 48 h [2] of the same compound?
The EC50 at 48 h was 14.4 µM.

What about the inhibition [3] of the same compound?
The inhibition was “inactive”.

What about the EC50 at 48 h [4] of the same compound?
Its EC50 at 48 h is 24 µM.

What about the Drug metabolism [5] of the same compound?
Its Drug metabolism is “Metabolite_Detected”.

With `COc1c(C)c2c(c(O)c1C/C=C(\C)CCC(=O)O)C(=O)OC2` [MYCOPHENOLIC ACID] as the compound, how does the EC50 at 48 h [2] read?
Its EC50 at 48 h is 5.9 µM.

What about the inhibition [3] of the same compound?
Its inhibition is “Active”.

And the EC50 at 48 h [4]?
The EC50 at 48 h was 0.6 µM.

Which Stabilty [1] does the source give for `C#CCOc1c(C/C=C(\C)CCC(=O)O)c(OC)c(C)c2c1C(=O)OC2` here?
The Stabilty was “Stable”.

What about the EC50 at 48 h [2] of the same compound?
The EC50 at 48 h was 20.1 µM.

What about the inhibition [3] of the same compound?
Its inhibition is “inactive”.

With `COc1c(C)c2c(c(OCc3ccc([N+](=O)[O-])cc3)c1C/C=C(\C)CCC(=O)OCc1ccc([N+](=O)[O-])cc1)C(=O)OC2` as the compound, how does the EC50 at 48 h [2] read?
The EC50 at 48 h was 8.3 µM.

What about the inhibition [3] of the same compound?
Its inhibition is “inactive”.

Which results are given for `C#CCOC(=O)CC/C(C)=C/Cc1c(OC)c(C)c2c(c1OCC#C)C(=O)OC2`?
EC50 at 48 h [2]: 6.7 µM; inhibition [3]: inactive
